# Columns and labels:
# [1] = biological target: T1, Polyunsaturated fatty acid 5-lipoxygenase (Homo sapiens, UniProt P09917); test: Inhibition of human recombinant 5-LOX expressed in Escherichia coli BL21 incubated for 10 mins in presence of arachidonic acid by RP-HPLC based cell-free assay
# T1 sequence (P09917 whole entry): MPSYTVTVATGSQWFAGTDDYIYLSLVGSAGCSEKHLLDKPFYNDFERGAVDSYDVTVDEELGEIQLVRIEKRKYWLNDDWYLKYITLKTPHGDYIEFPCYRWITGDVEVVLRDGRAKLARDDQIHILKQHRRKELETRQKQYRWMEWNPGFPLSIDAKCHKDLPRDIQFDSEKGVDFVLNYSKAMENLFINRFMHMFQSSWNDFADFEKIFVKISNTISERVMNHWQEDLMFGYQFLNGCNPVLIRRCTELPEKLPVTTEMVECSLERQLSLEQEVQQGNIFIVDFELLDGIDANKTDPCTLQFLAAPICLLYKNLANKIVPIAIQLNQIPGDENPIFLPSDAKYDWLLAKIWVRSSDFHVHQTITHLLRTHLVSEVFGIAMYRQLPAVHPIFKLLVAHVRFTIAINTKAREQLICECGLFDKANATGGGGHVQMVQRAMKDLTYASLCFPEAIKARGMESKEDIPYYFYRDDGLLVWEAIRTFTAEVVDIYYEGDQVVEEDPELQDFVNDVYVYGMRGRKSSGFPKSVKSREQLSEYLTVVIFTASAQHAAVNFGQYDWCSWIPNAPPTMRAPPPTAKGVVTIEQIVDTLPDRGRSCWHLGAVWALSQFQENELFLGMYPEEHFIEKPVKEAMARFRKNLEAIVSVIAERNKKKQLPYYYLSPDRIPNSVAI
# Summary of the method: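 Recombinant human 5-LO, semi-purified from a 40,000 × g lysate supernatant on ATP-agarose, diluted in ice-cold PBS with 1 mM EDTA and 1 mM ATP. Preincubated 10 min at 4 °C with compound or 0.1% DMSO, warmed 30 s at 37 °C, then started with 2 mM CaCl₂ plus 20 µM AA. Reaction 10 min at 37 °C, stopped with cold methanol, products by RP-HPLC. IC₅₀ from 4–5 concentrations.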
# [2] = biological target: T1, Polyunsaturated fatty acid 5-lipoxygenase; test: Inhibition of 5-LOX in A23187-stimulated human blood PMNL assessed as reduction in lipoxygenase products formation pre-incubated for 15 mins followed by stimulation with A23187 for 10 mins by RP-HPLC based cell based assay
# Summary of the method: (§1)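 Human PMNL (5 × 10⁶ in 1 ml PBS pH 7.4, 1 mg/ml glucose, 1 mM CaCl₂), preincubated 15 min at 37 °C with compound or 0.1% DMSO, then stimulated 10 min at 37 °C with A23187, with or without AA. 5-LO products measured. Values are mean ± S.E. of 3–4 independent experiments. IC₅₀ read graphically from 4–5 concentrations.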
# [3] = biological target: T1, Polyunsaturated fatty acid 5-lipoxygenase; test: Inhibition of 5-LOX in A23187-stimulated human blood PMNL assessed as reduction in lipoxygenase products formation in presence of arachidonic acid pre-incubated for 15 mins followed by stimulation with A23187 for 10 mins by RP-HPLC based cell based assay; summary of the method: as §1
# [4] = biological target: T2, Polyunsaturated fatty acid lipoxygenase ALOX15 (Homo sapiens) (UniProt P16050); test: Inhibition of 15-LOX-1 in human blood PMNL assessed as remaining activity by measuring 15-HETE synthesis at 10 uM
# T2 sequence (whole entry): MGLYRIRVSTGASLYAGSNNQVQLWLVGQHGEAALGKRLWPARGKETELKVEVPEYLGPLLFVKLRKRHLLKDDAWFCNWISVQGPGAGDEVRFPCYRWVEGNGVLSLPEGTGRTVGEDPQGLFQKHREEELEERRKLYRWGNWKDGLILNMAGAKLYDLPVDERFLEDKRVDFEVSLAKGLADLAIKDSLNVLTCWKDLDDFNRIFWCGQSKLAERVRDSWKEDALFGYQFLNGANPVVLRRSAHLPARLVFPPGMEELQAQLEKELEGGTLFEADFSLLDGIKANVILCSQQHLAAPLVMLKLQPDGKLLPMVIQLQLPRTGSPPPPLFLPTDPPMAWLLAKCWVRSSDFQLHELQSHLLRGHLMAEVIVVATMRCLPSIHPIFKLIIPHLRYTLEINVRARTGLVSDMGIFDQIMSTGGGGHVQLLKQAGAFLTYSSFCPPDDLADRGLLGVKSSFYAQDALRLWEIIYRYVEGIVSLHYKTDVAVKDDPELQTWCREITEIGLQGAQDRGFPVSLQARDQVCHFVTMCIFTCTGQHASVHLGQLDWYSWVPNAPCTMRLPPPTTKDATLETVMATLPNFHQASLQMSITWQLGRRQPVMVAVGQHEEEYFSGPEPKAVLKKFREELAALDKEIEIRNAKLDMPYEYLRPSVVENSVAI
# Summary of the method: (§2)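 PMNL isolated from heparinized blood of fasted healthy donors by dextran sedimentation and Nycoprep centrifugation, with hypotonic lysis of erythrocytes. Cells at 5 × 10⁶ in 1 ml PBS pH 7.4 with 1 mg/ml glucose and 1 mM CaCl₂, preincubated 15 min at 37 °C with compound or 0.1% DMSO vehicle, then stimulated 10 min at 37 °C. 12-HETE or 15-HETE formation measured.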
# [5] = biological target: T3, Polyunsaturated fatty acid lipoxygenase ALOX12 (Homo sapiens) (UniProt P18054); test: Inhibition of 12-LOX in human blood PMNL assessed as remaining activity by measuring 12-HETE synthesis at 10 uM; summary of the method: as §2
# T3 sequence (whole entry): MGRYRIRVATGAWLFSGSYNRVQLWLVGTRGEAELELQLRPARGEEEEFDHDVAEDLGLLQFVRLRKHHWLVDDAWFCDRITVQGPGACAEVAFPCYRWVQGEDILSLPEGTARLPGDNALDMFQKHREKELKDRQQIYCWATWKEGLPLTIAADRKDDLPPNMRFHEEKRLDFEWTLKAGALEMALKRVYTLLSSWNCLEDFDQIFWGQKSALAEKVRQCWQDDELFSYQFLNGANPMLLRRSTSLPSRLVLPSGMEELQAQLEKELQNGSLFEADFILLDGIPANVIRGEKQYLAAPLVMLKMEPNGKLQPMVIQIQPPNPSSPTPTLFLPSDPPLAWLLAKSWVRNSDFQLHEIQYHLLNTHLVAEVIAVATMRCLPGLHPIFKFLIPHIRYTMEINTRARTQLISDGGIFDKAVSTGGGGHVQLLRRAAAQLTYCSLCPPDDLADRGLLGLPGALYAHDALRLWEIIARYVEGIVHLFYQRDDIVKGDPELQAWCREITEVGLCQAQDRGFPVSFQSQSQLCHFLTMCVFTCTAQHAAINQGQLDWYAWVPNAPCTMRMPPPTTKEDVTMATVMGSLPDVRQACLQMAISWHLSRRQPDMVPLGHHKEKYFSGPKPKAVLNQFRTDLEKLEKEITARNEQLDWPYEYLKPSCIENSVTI
# [6] = biological target: T4, Polyunsaturated fatty acid 5-lipoxygenase (Homo sapiens) (UniProt P09917); test: Inhibition of 5-LOX in A23187-stimulated human blood PMNL assessed as remaining activity by measuring lipoxygenase products formation at 10 uM in presence of arachidonic acid pre-incubated for 15 mins followed by stimulation with A23187 for 10 mins by RP-HPLC based cell based assay; summary of the method: as §1
# T4 sequence (whole entry): T1 sequence (P09917 whole entry)
Compound,IC50 [1] [nM],IC50 [2] [nM],IC50 [3] [nM],Activity [4] [%],Activity [5] [%],Activity [6] [%]
CCCCCCCCCCCCC1=C(OC)C(=O)C=C(OC)C1=O,610,630,490,127,138,–
CCCCCCCCCCCCC1=C(O)C(=O)C=C(OC)C1=O,740,560,1100,116,148,–
COC1=CC(=O)C(OC)=C(C/C=C(\C)CC/C=C(\C)CCC=C(C)C)C1=O,1700,310,1200,136,139,–
CCCCCCC1=C(OC)C(OC)=CC(=O)C1=O,2600,330,990,91.7,18.6,–
CCCCCCCCCCC1=C(O)C(=O)C=C(OC)C1=O,4300,590,2700,123,122,–
CCCCCCCCCCCCCCCC1=C(O)C(=O)C=C(OC)C1=O,270,390,860,103,92.8,–
CCCCCCCCC1=C(OC)C(OC)=CC(=O)C1=O,330,380,820,102,59.3,–
COC1=CC(=O)C(OC)=C(C/C=C(\C)CCC=C(C)C)C1=O,3300,450,1600,127,90.3,–
CCCCCCCCCCCCCC1=C(O)C(=O)C=C(O)C1=O [Rapanone],220,2500,4700,124,84.3,–
COC1=CC(=O)C(O)=C(C/C=C(\C)CC/C=C(\C)CCC=C(C)C)C1=O,5600,1900,2400,122,108,–
CCCCC1=C(OC)C(=O)C=C(OC)C1=O,3300,3400,7900,103,103,–
CCCCCCC1=C(OC)C(=O)C=C(OC)C1=O,2600,320,1400,101,102,–
CCCCCCCCCCCCCC1=C(O)C(=O)C=C(OC)C1=O [Sorgoleone-364],920,770,2300,88.1,73.2,–
CCCCCCCCCCCCCCCC1=C(O)C(=O)C=C(O)C1=O,230,4300,> 10000,103,87.7,61.7
CCCCCCCCCCCCC1=C(O)C(=O)C=C(O)C1=O,170,4600,3900,65.1,90.6,–

# Source: ChEMBL document CHEMBL3414543, “Novel series of benzoquinones with high potency against 5-lipoxygenase in human polymorphonuclear leukocytes” (Eur J Med Chem, 2015)
